# Sampled rows, rich in hits. Any-hit rate of the full collection: about 2.3%.
# TRPC4 block = inhibitors of mouse TRPC4 channel | HEK293 TRPC4beta/mu-opioid, DAMGO-evoked Fluo4 calcium flux; stronger effect = lower value | B-score at 10 µM | AID 2247 | actives 0.39% (n = 300,000);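 active = B-score over 3 SD under the library average, no early fluorescence shift, positive overall ratio signal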
# Target sequence (Q9QUQ5 whole entry, looked up): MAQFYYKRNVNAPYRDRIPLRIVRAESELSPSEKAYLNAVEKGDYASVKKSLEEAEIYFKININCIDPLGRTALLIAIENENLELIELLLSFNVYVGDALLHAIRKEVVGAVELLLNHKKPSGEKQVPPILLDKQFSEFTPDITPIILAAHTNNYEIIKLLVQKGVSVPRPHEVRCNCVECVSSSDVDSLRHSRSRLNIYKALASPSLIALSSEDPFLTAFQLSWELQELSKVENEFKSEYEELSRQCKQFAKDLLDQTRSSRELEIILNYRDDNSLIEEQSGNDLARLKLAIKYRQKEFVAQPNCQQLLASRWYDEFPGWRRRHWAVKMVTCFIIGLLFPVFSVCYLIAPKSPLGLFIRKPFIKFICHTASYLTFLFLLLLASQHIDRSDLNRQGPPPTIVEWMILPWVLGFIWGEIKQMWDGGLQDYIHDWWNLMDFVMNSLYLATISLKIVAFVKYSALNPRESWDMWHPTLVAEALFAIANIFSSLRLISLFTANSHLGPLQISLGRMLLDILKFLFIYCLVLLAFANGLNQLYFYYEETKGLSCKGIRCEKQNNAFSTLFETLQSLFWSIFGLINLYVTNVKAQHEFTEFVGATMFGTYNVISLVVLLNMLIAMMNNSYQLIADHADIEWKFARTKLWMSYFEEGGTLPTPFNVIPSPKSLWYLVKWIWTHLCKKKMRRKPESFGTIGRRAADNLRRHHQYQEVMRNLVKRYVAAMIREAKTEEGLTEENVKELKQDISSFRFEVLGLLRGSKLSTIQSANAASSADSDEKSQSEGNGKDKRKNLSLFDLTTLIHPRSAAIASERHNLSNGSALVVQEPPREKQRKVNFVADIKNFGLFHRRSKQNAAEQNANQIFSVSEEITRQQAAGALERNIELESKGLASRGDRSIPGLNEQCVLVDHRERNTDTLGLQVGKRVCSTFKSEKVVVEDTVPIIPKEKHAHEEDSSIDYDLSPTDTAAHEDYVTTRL
#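 System: stable TRPC4beta/mu-opioid receptor HEK293 cells; Dosing: single-point compound dosing; Measured by: Fluo4 Ca2+ flux fluorescence; Read-out basis: per-well B score of integrated baseline-normalized Fluo4 ratio.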
# TRPC4 PAM = TRPC4 (mouse) allosteric potentiation; Q9QUQ5; HEK293 TRPC4beta/mu-opioid, DAMGO EC20, Fluo-4 Ca2+ flux; stronger effect = higher value; B-score at 10 µM; actives 0.42% (n = 310,000); AID 2227;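 active = B-score of calcium response area above 5 SD of library B-scores, with initial fluorescence ratio within 5 SD of library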;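 note: B-score of integrated fluorescence ratio over time as area under calcium response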
# TRPC6 inh = mouse TRPC6 channel inhibition; B-score at 10 µM; actives 1.1% (n = 310,000); HEK293-TRPC6, membrane potential dye, ACh-evoked depolarization; stronger effect = lower value; Q61143;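 active = B-score under library mean minus 3 SD, initial fluorescence not abnormally high, positive integrated signal ratio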;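 note: B-score derived from integrated fluorescence ratio over the kinetic read; more negative B-score means stronger inhibition of depolarization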
# TRPC4 act = activators of mouse TRPC4 channel. AID 2237. actives 0.49% (n = 310,000). HEK293 TRPC4beta/mu-opioid, Fluo4 calcium fluorescence; stronger effect = higher value. B-score at 10 µM. Q9QUQ5;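 active = B-score above 5 SD of library B-scores, and initial fluorescence ratio not above library mean plus 5 SD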;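 note: positive B-score marks a calcium rise read as TRPC4 activation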
#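 Material: TRPC4beta and mu-opioid receptor HEK293 stable cells | Incubation: 45 min room-temperature Fluo4 loading, 110 s read | Detection: Kinetic Fluo4 calcium fluorescence | Measure: Integrated baseline-normalised fluorescence ratio, converted to per-well B score | Benchmarks: Low control buffer alone, high control maximal DAMGO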
# TRPC6 activator = activates the mouse TRPC6 cation channel | Q61143 | HEK293-TRPC6 membrane potential dye fluorescence; stronger effect = higher value | B-score at 10 µM | actives 0.13% (n = 310,000) | AID 2550;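 active = B-score of the integrated fluorescence ratio above library mean plus 3 SD, and starting fluorescence ratio within library mean plus 5 SD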;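 note: higher score means more depolarization so channel activation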
# TRPC4 spec 2 = second selectivity test of TRPC6 inhibitors: effect on mouse TRPC4 | shares compounds with TRPC6 inh | HEK293 TRPC4/MOR, membrane potential dye fluorescence; channel activated by saturating DAMGO dose | inhibition, % at 10 µM | actives 42% (n = 920) | AID 2776;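 active = compounds whose fluorescence signal differed from control wells by over 3 SD, either direction, in both duplicate plates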
# TRPC4 spec = tests whether TRPC6 inhibitors also affect mouse TRPC4. actives 61% (n = 920). activity change, negative = inhibition, % at 10 µM. shares compounds with TRPC6 inh. AID 2777. HEK293 TRPC4/mu-opioid, membrane potential fluorescence;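 active = rise or fall in signal beyond 3 SD of buffer-only wells in both replicate plates, either sign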;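 note: integrated kinetic ratio of fluorescence range over baseline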
# HEK293 MPD ctr 2-1 = parental HEK293 nonspecific activity of TRPC6 inhibitors, second screen | actives 31% (n = 920) | signal change vs control, % at 10 µM | parental HEK293 membrane potential dye fluorescence; maximal acetylcholine challenge after compound addition | shares compounds with TRPC6 inh;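 active = membrane potential signal moving either way by over 3 SD of the maximum-effect control, in both duplicate plates, meaning non-specific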
# HEK293 MPD ctr-1 = checks TRPC6 inhibitor effects in parental HEK293 cells; shares compounds with TRPC6 inh; parental HEK293 membrane potential dye fluorescence; membrane potential signal change, % at 10 µM; actives 60% (n = 920); AID 2780;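 active = membrane potential signal shifting up or down by more than 3 SD of buffer-only wells, on both duplicate plates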
# HEK293 MPD ctr-2 = checks TRPC6 modulator effects in parental HEK293 cells. shares compounds with TRPC6 inh. membrane potential dye fluorescence. membrane potential signal change, % at 10 µM. actives 51% (n = 2,400);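 active = membrane potential signal moves up or down beyond 5 SD from buffer-only wells, on both duplicate plates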
# HEK293 MPD ctr 2-2 = second counter-screen for TRPC6 modulators: effect in parental HEK293 cells; shares compounds with TRPC6 inh; actives 14% (n = 2,400); membrane potential dye fluorescence; after compound, maximal acetylcholine stimulation; AID 488926; inhibition, % at 10 µM;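 active = membrane potential signal drops by more than 5 SD from the mean control signal, in both duplicate plates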;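 note: plate controls were acetylcholine ECmax control wells for no effect and buffer only wells for full effect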
# TRPC4 ctr mod = mouse TRPC4 off-target activity of TRPC6 modulators. shares compounds with TRPC6 inh. HEK293 TRPC4/mu-opioid, membrane potential fluorescence. percent change from control (negative = decrease, positive = increase), % at 10 µM. actives 69% (n = 2,400). AID 488927;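 active = membrane potential signal moved up or down beyond 5 SD of buffer control wells, in both duplicate plates, actives on both sides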;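 note: plate controls were assay buffer wells for no effect and DAMGO maximal-effect wells for full effect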
# TRPC4/MOR inh 2 = second selectivity test of TRPC6 modulators against mouse TRPC4; shares compounds with TRPC6 inh; HEK293 TRPC4/mu-opioid, membrane potential dye fluorescence; stimulated with maximal-effect DAMGO; inhibition, % at 10 µM; actives 55% (n = 2,400);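 active = drop in membrane potential signal beyond 5 SD of the control wells in both duplicate plates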;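 note: TRPC4 counter screen for TRPC6 hits run under conditions tuned for TRPC6 not TRPC4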
# TRPC6 inh conf = mouse TRPC6 inhibitor confirmation. shares compounds with TRPC6 inh. HEK293-TRPC6, membrane potential dye, ACh-evoked depolarization. inhibition, % at 10 µM. actives 43% (n = 3,300);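 active = fluorescence ratio falls more than 5 SD below the full-stimulation control mean, in both duplicate runs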;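 note: integrated fluorescence ratio of peak minus minimum over baseline after agonist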
# TRPC6 act conf = confirmation of mouse TRPC6 activators. shares compounds with TRPC6 inh. AID 488961. actives 11% (n = 2,800). HEK293-TRPC6 membrane potential dye fluorescence, FDSS. activation, % at 10 µM;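 active = ratio signal rise beyond 5 SD above unstimulated control wells' mean, seen in both duplicate runs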;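 note: plate controls were buffer EC0 wells for no effect and acetylcholine ECmax response for full effect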
# * hit, by the source's call; i = inactive; . = not tested or not shown.
SMILES,TRPC4 block,TRPC4 PAM,TRPC6 inh,TRPC4 act,TRPC6 activator,HEK293 MPD ctr-2,HEK293 MPD ctr 2-2,TRPC4 ctr mod,TRPC4/MOR inh 2,TRPC6 inh conf,TRPC6 act conf,others
CC(C)COc1ccc(Br)cc1CNC(C)(C)C,i,i,-8.8*,i,i,584%*,120%*,128%*,83%*,106%*,.,
CCCn1c(NC(=O)c2ccccc2)nc2ccccc21,i,i,i,i,i,.,.,.,.,.,.,
Cc1oc(-c2ccc(Cl)cc2)nc1CN1CCC(C(=O)NCc2ccco2)CC1,-6*,i,i,i,12*,i,i,8.0%*,72%*,.,122%*,
O=C(Cc1ccc(Cl)cc1)NCCc1cnc[nH]1,i,i,i,i,i,.,.,.,.,.,.,
COc1cc2c(cc1OC)C(c1ccccc1)=NCC2,i,i,i,i,i,.,.,.,.,.,.,
CCC[N+](CC#Cc1ccccc1)(CCC)CC(=O)c1ccc(Cl)cc1,i,i,-5.7*,i,i,332%*,i,77%*,52%*,68%*,.,
O=c1[nH]c(CN2CCN(c3ccc([N+](=O)[O-])cc3)CC2)nc2ccsc12,i,i,i,i,i,.,.,.,.,.,.,
O=C(O)c1ccc(N2CCc3ccccc32)c([N+](=O)[O-])c1,i,i,i,i,i,.,.,.,.,.,.,
CCN1CCN(c2cc(C)c3cc(NC(=O)c4cncc(Br)c4)ccc3n2)CC1,i,i,-11*,i,i,.,.,.,.,i,i,TRPC4 spec 2=i;TRPC4 spec=-17%*;HEK293 MPD ctr 2-1=i;HEK293 MPD ctr-1=-164%*
CCN1CCN(C(=O)Cn2nc(-c3ccc(Cl)cc3)ccc2=O)CC1,i,i,i,i,i,.,.,.,.,.,.,
Cc1cccc(-n2ccnc2CN2CCN(C(C)C)C(CCO)C2)c1 (stereo not drawn),i,i,i,i,i,.,.,.,.,.,.,
Oc1ccc(CCNc2c3ccccc3nc3ccccc23)cc1O,i,i,-5*,i,i,-92%*,i,-14%*,i,i,i,
CCOC(=O)c1cnc2ccc(OCC)cc2c1NCc1cccnc1,i,i,i,i,i,.,.,.,.,.,.,
O=C(OCc1csc(-c2ccccc2)n1)c1ccc(O)cc1,i,i,-10*,i,i,.,.,.,.,73%*,.,TRPC4 spec 2=i;TRPC4 spec=-9.2%*;HEK293 MPD ctr 2-1=i;HEK293 MPD ctr-1=i
CN(C)CCN(C(=O)c1ccc2c(c1)OCCO2)c1nc2cc3c(cc2s1)OCO3,i,i,-6.4*,i,i,-82%*,100%*,-24%*,92%*,88%*,i,
CCCCNCC(O)(c1ccc(Cl)cc1)c1ccc(Cl)cc1,i,i,-5*,i,i,120%*,i,26%*,47%*,i,.,
CC(=O)c1ccc(N(CC(=O)NC2CCCC2)C(=O)CNC(=O)c2cccs2)cc1,i,i,i,i,i,.,.,.,.,.,.,
COc1ccccc1CC(NC(C)=O)C(=O)NC1CCN(S(=O)(=O)c2ccccc2)CC1 (stereo not drawn),i,i,i,i,i,.,.,.,.,.,.,
N#C/C(=C\c1ccc(N2CCOCC2)o1)c1ccccc1,i,i,i,i,18*,448%*,i,89%*,i,i,166%*,
COc1ccccc1N1CCN(c2cc(N3CCCC3)nc(C)n2)CC1,i,i,i,i,i,.,.,.,.,.,.,
O=C1Nc2ccccc2OC1CC(=O)N1CCN(c2cccc(C(F)(F)F)c2)CC1 (stereo not drawn),i,i,-9.7*,i,i,.,.,.,.,i,i,TRPC4 spec 2=i;TRPC4 spec=i;HEK293 MPD ctr 2-1=i;HEK293 MPD ctr-1=i
CN(C)c1cc[n+](CC[n+]2ccc(N(C)C)cc2)cc1,i,i,-5.5*,i,i,-234%*,i,-42%*,40%*,52%*,i,
COc1ccc(C(=O)C2CCCN(Cc3cn(C)nc3-c3ccccc3)C2)cc1F (stereo not drawn),i,i,i,i,i,.,.,.,.,.,.,
COc1ccc(NS(=O)(=O)c2cccc(C(=O)Nc3cccc(C(=O)O)c3)c2)cc1,i,i,i,i,i,.,.,.,.,.,.,
O=[N+]([O-])c1cccc(-c2nnc(-c3ccccc3)o2)c1,i,i,i,i,i,.,.,.,.,.,.,
CCN(CC(=O)Nc1cccc(OC)c1)C(=O)c1cnc(Cl)c(Cl)c1,i,i,i,i,i,.,.,.,.,.,.,
Cn1nc(C(C)(C)C)cc1C(=O)Nc1nc2c(s1)C(=O)CC(C)(C)C2,i,i,-5*,i,i,i,i,i,i,i,.,
Oc1ccc(-c2[nH]ncc2-c2ccc(Br)cc2)c(O)c1,i,i,-5.3*,i,i,-72%*,i,-16%*,68%*,50%*,i,
COc1ccc(N(C(=O)c2snc(C(N)=O)c2N)C(C(=O)NCc2ccc(F)cc2)c2ccc(C)o2)c(OC)c1 (stereo not drawn),i,i,i,i,i,.,.,.,.,.,.,
Cc1ccc(-c2nnc(SCC(=O)NNC(=O)COc3ccccc3C)n2C)cc1,i,i,-6.2*,i,i,i,i,i,i,i,i,

# Assay outcomes: PubChem BioAssay, Johns Hopkins Ion Channel Center
